Source: PubChem BioAssay
Compounds with a hit are over-represented: about 3.7% of the library has one in this group of screens.
Cl transport mod – KCC2 cotransporter modulators, thallium flux, primary screen, cell-based, HEK293 KCC2, FluoZin-2 fluorescence, MLSMR. KCC2 cells, thallium flux FluoZin-2 fluorescence. 190,000 compounds, 2.2% hits. Solute carrier family 12 member 5 (Homo sapiens), Q9H2X9. B-score of Tl+ flux slope (higher = more flux/activation; lower = inhibition) at 10 µM;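 active = thallium flux slope and its plate-corrected score both differing from the plate sample mean at a set confidence after two filtering rounds, in either direction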;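 note: slope of fluorescence scaled to starting intensity during 10 to 20 s after thallium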
NPY Y2 blocker – NPY-Y2 receptor antagonists, primary screen, cell-based; Neuropeptide Y receptor type 2 (Homo sapiens), P49146; NPY-Y2 expressing cells, antagonist mode; inhibition, % at 2.7 µM; 140,000 compounds, 0.99% hits; AID 793, 2007; in the data active = inhibition above about 17%;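 note: 0% = vehicle with agonist challenge and 100% = reference antagonist with challenge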
NPY1 pot ag – NPY-Y1 receptor potentiators or agonists, primary screen, cell-based | Neuropeptide Y receptor type 1 (Homo sapiens), P25929 | NPY-Y1 expressing cells, potentiator/agonist activation | activation, % at 3.6 µM | 220,000 compounds, 0.37% hits | AID 1304, 2008; in the data active = activation above about 33%, passing the limit was not always enough;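 note: cells stimulated with NPY at EC10 then isoproterenol at EC100; 0% = low agonist plus stimulus and 100% = saturating agonist plus stimulus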
NPY-Y1 antag – NPY-Y1 receptor antagonists, primary screen, cell-based; 200,000 compounds, 1% hits; AID 1040, 2008; inhibition, % at 3.6 µM; Neuropeptide Y receptor type 1 (Homo sapiens), P25929; HEK293-CNG Y1 cells, membrane potential fluorescence; NPY at EC95, then isoproterenol;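 active = inhibition above the campaign mean inhibition of all tested compounds plus 3 SD, cut at about 20% in these data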;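 note: 0% = DMSO wells given NPY plus isoproterenol and 100% = isoproterenol alone without NPY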
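Material: HEK293 Y1/CNG channel cell line; also added: NPY (25 nM), isoproterenol (1 µM), Ro 20-1724 (25 µM); doses: one concentration, 3.6 µM, in 0.4% DMSO; schedule: compound incubation 1 h at room temperature, readout 45 min post-stimulation; technique: membrane potential fluorescence; measure: fluorescence ratio normalized to % inhibition between controls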
NPY-Y2 PAM-ag – NPY-Y2 potentiators or agonists, primary screen, cell-based. 220,000 compounds, 0.45% hits. Neuropeptide Y receptor type 2 (Homo sapiens), P49146. activation, % at 3.6 µM. AID 1359, 2008. cells expressing NPY-Y2, potentiator/agonist read-out; in the data active = activation above about 27%;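 note: cells stimulated with NPY near EC25 plus isoproterenol at EC100; 0% = vehicle plus submaximal agonist and 100% = vehicle plus saturating agonist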
Furin inhibitor – human furin inhibitors, primary screen, biochemical, fluorescence intensity. inhibition, % at 20 µM or 30 µM. P09958. AID 463115, 2010. purified furin, fluorogenic substrate cleavage. 220,000 compounds, 0.061% hits; in the data active = inhibition above about 25%
Target sequence (P09958 108-714 limits assumed): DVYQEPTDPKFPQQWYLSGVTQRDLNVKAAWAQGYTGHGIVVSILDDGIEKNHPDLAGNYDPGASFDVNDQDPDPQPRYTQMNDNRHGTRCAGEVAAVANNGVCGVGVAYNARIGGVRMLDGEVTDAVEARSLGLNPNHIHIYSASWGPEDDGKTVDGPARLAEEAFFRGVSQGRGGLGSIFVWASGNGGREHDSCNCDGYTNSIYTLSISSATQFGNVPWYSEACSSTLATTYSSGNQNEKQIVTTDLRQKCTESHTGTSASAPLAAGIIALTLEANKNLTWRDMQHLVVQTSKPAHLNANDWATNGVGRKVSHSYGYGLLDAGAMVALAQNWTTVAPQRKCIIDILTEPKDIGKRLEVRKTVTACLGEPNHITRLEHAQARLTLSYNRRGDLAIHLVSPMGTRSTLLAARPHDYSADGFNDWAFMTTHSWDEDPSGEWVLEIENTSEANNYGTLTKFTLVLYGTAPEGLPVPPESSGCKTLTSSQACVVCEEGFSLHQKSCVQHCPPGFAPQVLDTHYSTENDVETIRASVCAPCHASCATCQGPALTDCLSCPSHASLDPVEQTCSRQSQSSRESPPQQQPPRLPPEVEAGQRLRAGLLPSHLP
KCC2 secondary – KCC2 modulators in sodium-free buffer, confirmation, cell-based, HEK293 KCC2, thallium flux, secondary assay. shares compounds with Cl transport mod. FluoZin2 fluorescence; active compounds read high. normalised thallium flux (F/F0 slope) at 10 µM. 3,700 compounds, 15% hits;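 active = thallium flux slope above the same plate's solvent-only control mean plus 3 SD; inconclusive = the two replicate wells disagree; inactive = no significant difference from solvent-only control wells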
KCC2 bumet counter – thallium flux persisting under bumetanide in KCC2 cells, confirmation, counter-screen for KCC2 modulator project, cell-based, HEK293 KCC2, FluoZin2, secondary assay 3. shares compounds with Cl transport mod. HEK293-KCC2 + bumetanide/ouabain; active compounds read high. normalized thallium flux at 10 µM. 3,700 compounds, 49% hits. AID 1714, 2009;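 active = thallium entry rate above the same plate's blocked-transporter control wells by more than 3 SD; inconclusive = the two repeat wells disagree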;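 note: raw slope of fluorescence over initial fluorescence between 10 and 20 s after thallium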
KCC2 secondary2 – KCC2 modulators without ouabain present, confirmation, cell-based, HEK293 KCC2, thallium flux, FluoZin2, secondary assay 2 | AID 1715, 2009 | thallium flux FluoZin2 fluorescence; actives lie on both sides; F/F0 rise rate, 10–20 s post-thallium | shares compounds with Cl transport mod | normalized thallium flux at 10 µM | 3,700 compounds, 23% hits;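 active = thallium flux slope more than 3 SD above or below the plate's solvent-only control mean, mostly below; inconclusive = the two repeat wells disagreed; inactive = no significant shift from solvent-only controls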;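 note: raw slope with 0.1% DMSO as baseline and bumetanide as block control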
HEK counter1 – thallium flux modulation in parental HEK cells, confirmation, counter-screen for KCC2 modulator project, cell-based, counterscreen 1. shares compounds with Cl transport mod. HEK293 parental cells, thallium flux FluoZin2, ouabain; baseline-ratio fluorescence slope, 10–20 s after thallium. thallium flux rate (normalised fluorescence) at 10 µM. 3,700 compounds, 46% hits. AID 1716, 2009;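 active = thallium flux rate significantly above the same plate's solvent-only control wells, beyond their mean plus 3 SD; inconclusive = the two replicate wells gave conflicting results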
KCC2 retest ouab – KCC2 inhibitors and activators, ouabain retest, confirmation, HEK-KCC2 cells; shares compounds with Cl transport mod; HEK293-KCC2, thallium flux FluoZin2 fluorescence; bidirectional: low = inhibitor, high = activator; raw Tl+ flux slope (below DMSO = inhibition, above = activation) at 10 µM; 3,700 compounds, 48% hits; AID 1717, 2009;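 active = thallium flux slope beyond 3 SD from same-plate DMSO control mean in most replicates, usually higher, sometimes lower; inconclusive = repeat tests gave conflicting results; inactive = no significant difference from controls in most replicates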;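 note: slope of initial-normalized fluorescence between seconds 10 and 20 after thallium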
HEK counter2 – native HEK Tl+ uptake effects, second counter-screen – HEK cells, counterscreen 2, counter-screen for KCC2 modulator project, confirmation; shares compounds with Cl transport mod; HEK293 parental, thallium flux FluoZin-2 fluorescence slope; thallium flux slope at 10 µM; 3,700 compounds, 33% hits;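 active = thallium flux slope above the same plate's solvent-control mean plus 3 SD in both duplicate wells; inconclusive = duplicate wells that disagreed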;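 note: run without ouabain in cells lacking the KCC2 cotransporter; slope of fluorescence scaled to its starting value between 10 and 20 s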
Numbers without * were called inactive; ? = inconclusive; nt = no result shown.

SMILES | Cl transport mod | NPY Y2 blocker | NPY1 pot ag | NPY-Y1 antag | NPY-Y2 PAM-ag | Furin inhibitor | KCC2 secondary | KCC2 bumet counter | KCC2 secondary2 | HEK counter1 | KCC2 retest ouab | HEK counter2
COC(=O)c1ccc2c(=O)n(-c3ccc(OC)cc3)c(=S)[nH]c2c1 | 8.17* | nt | 14.8 | -1.1 | -4.1 | -23.3 | 0.0104 | 0.0195* | 0.0305 | 0.0119* | ? | 0.00983
COc1nc(OCCNC(C)=O)nc(N(C)C)n1 | -0.0313 | -0.9 | -6.4 | -3.4 | 2.4 | -3.0 | 0.00869 | 0.00613 | 0.0295 | 0.00639 | 0.0215 | 0.00926
CN(CC(=O)N1CCN(Cc2ccccc2)CC1)S(=O)(=O)c1cccc2nsnc12 | -3.16* | nt | 5.3 | -5.3 | -16.0 | -21.2 | 0.00647 | 0.00443 | 0.0204* | 0.00693 | 0.0125* | 0.0103
COc1cc(CC(=O)N/N=C/c2ccc([N+](=O)[O-])cc2)c([N+](=O)[O-])cc1OC | -0.104 | 3.2 | -7.6 | -0.5 | 10.1 | -14.2 | nt | nt | nt | nt | nt | nt
CC(=O)C(Sc1ncnc2sc3c(c12)CCCC3)C(C)=O | 6.42* | nt | -1.0 | -0.1 | 3.1 | -11.6 | 0.0149* | 0.0999* | 0.0294 | 0.0182* | ? | 0.0131*
Cc1nn(-c2cc(C(F)(F)F)ccc2Cl)c2nc(C(Cl)(Cl)Cl)[nH]c(=O)c12 | 50.3* | nt | 21.5 | nt | 23.2 | -15.4 | 0.00577 | 0.061* | 0.0483* | 0.0356* | 0.0483* | 0.0343*
CC(C)n1c(NCc2nc3ccccc3n2C)nc2ccccc21 | nt | 4.5 | -20.5 | 8.1 | -4.6 | -23.9 | 0.00783 | 0.0057 | 0.0316 | 0.00703 | 0.0169 | ?
CC(C#N)Sc1ncnc2sc3c(c12)CCC3 (stereo unspecified) | 4.25* | 6.1 | -23.9 | 7.3 | -21.5 | -12.7 | ? | 0.0315* | 0.0328 | 0.0171* | 0.0219 | 0.0129*
CN(Cc1ccccc1)c1nc2nonc2nc1N1CCCC(CN2CCCC2=O)C1 (stereo unspecified) | -5.43* | nt | 2.2 | nt | -7.1 | -2.6 | 0.016 | 0.00451 | 0.0188* | 0.00708 | 0.0131 | 0.00956
Cc1[nH]c(=O)[nH]c(=O)c1S(=O)(=O)N1CCN(c2ccccc2F)CC1 | -0.711 | -1.9 | 7.3 | 4.4 | -4.2 | -7.7 | nt | nt | nt | nt | nt | nt
CC(C)NC(=O)NC(=O)COc1cccc2c1OC(C)(C)C2 | 0.368 | 0.4 | -7.1 | -0.9 | 2.9 | -20.5 | nt | nt | nt | nt | nt | nt
O=C(C1CCN(S(=O)(=O)c2cnc[nH]2)CC1)N(CCc1ccccc1)Cc1ccccc1 | -0.00301 | nt | -16.7 | 3.4 | 9.7 | -16.8 | nt | nt | nt | nt | nt | nt
